Results gathered from unrelated publications.
Target: Protein-tyrosine kinase 6 (PTK6, Homo sapiens, UniProt Q13882)

C[C@H](c1ccc(F)cc1)N(Cc1cccc(C(=O)O)c1)C(=O)c1cnc2ccccc2c1  remaining binding (cell-free assay; competition with immobilised ligand; 1 µM): 83%
CNC(=O)[C@@H]1CC[C@@H](n2c(-c3ccc4cnccc4c3)nc3ccc(C(=O)NCc4cccc(C(N)=O)c4)cc32)C1  remaining binding (binding; competition with immobilised ligand; 1 µM): 100%
CCN1CCN(Cc2ccc(C(=O)Nc3ccc(C)c(Oc4ccc5c(c4)CC(=O)N5)c3)cc2C(F)(F)F)CC1  remaining binding (binding; competition with immobilised ligand; 1 µM): 100%
CN(C)c1ncnc(-c2ccc3nc(Nc4cc(CN5CCN(C(=O)CC(F)(F)F)CC5)ccn4)[nH]c3c2)c1Cl  remaining binding (cell-free assay; competition with immobilised ligand; 1 µM): 86%
CN(C)c1nccc(-c2cnc3ncccn23)n1  remaining binding (binding; 1 µM): 92%
FC(F)(F)Oc1cccc(-c2cnc3ccc(-c4ccncc4)nn23)c1  remaining binding (cell-free assay; competition with immobilised ligand; 5 µM): 86%
Cc1cnc(Nc2ccc(C(=O)N3CCC(N4CCCC4)CC3)cc2)nc1-c1cc2ccccc2s1  remaining binding (binding; competition with immobilised ligand; 1 µM): 26%
N[C@@H]1CCN(c2nccc(-c3cnn4ncccc34)n2)C1  remaining binding (binding; 1 µM): 100%
CCc1ccccc1C(=O)Nc1n[nH]c2c(C)c(F)c(C3C(C#N)=C(C)N(C)C(C)=C3C#N)cc12  remaining binding (cell-free assay; competition with immobilised ligand; 1 µM): 100%
c1cnn2ncc(-c3ccnc(N4CCC45COC5)n3)c2c1  remaining binding (binding; 1 µM): 83%
COc1cnc(Nc2cccc(S(N)(=O)=O)c2)nc1N1CCN(c2ccccc2)CC1  remaining binding (binding; competition with immobilised ligand; 1 µM): 100%
Cc1cnn2ncc(-c3ccnc(N(C)C)n3)c2c1  remaining binding (binding; 1 µM): 100%
COc1cc(-c2cn(C3CCc4ccccc4N(CC(F)(F)F)C3=O)nn2)ccc1-n1ccc(C)n1 (centres unmarked)  remaining binding (cell-free assay; competition with immobilised ligand; 1 µM): 100%
O=C(Nc1c[nH]nc1C(=O)NC1CCNCC1)c1cc(F)cc(F)c1  remaining binding (binding; competition with immobilised ligand; 1 µM): 100%
O=C(c1ccc(Nc2ncc(Cl)c(-c3ccc(Cl)s3)n2)cc1)N1CCC(N2CCCC2)CC1  remaining binding (binding; competition with immobilised ligand; 1 µM): 79%
CCOC(=O)c1cc2cc(-c3cc(C(=O)NCc4ccc(C(=O)O)cc4)nn3C)ccc2[nH]1  remaining binding (cell-free assay; competition with immobilised ligand; 0.1 µM): 98%
CN(CCCC(F)(F)F)c1nccc(-c2cnn3ncccc23)n1  remaining binding (binding; 1 µM): 97%
Nc1c(C(=O)NCc2ccc(C(=O)NCCCC3CCCCC3)cc2)cnn1-c1ccccc1  remaining binding (cell-free assay; competition with immobilised ligand; 0.1 µM): 96%
C[C@H]1CCN(c2nccc(-c3cnn4ncccc34)n2)C1  remaining binding (binding; 1 µM): 100%
Nc1ncc2c(n1)-c1c([nH]c3ccc(C#CC4CC4)cc13)CCCC2  remaining binding (binding; competition with immobilised ligand; 1 µM): 97%
